One may read the IC50 as the concentration needed to halve the response being measured. The term inhibition denotes the percentage by which the read-out fell short of the control.

The source made the active and inactive calls. No cut-off for these calls is given here.

The target in assay [1] is T1, Hypoxia inducible factors; HIF-1-alpha, HIF-2-alpha (Homo sapiens, UniProt Q16665+Q99814). The experiment in a line: Inhibition of hypoxia-induced HIF1 activation in human T47D cells by pTK-HRE3-luciferase reporter gene assay. The assay is classed as cell-based. The method in brief:
(§1)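 T47D HIF-1 luciferase reporter under hypoxia (1% O2). Compounds supplied as 4 mM isopropanol stocks, final solvent under 0.75%. % inhibition = (1 − treated/induced light output) × 100. Concentration-response, one experiment in triplicate, mean ± SD.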

Assay [2] in a line: (§2) Inhibition of electron transport protein complex 1 in human T47D cells assessed as decrease in oxygen consumption by mitochondrial respiration assay. The assay is classed as cell-based. The procedure, abridged: (§3)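 Oxygen consumption of intact T47D cells measured by an adapted isolated-mitochondria respiration method. Compounds tested at 1, 3, 10 and 30 μM. Three independent experiments, mean ± SD. One-way ANOVA with Bonferroni post hoc, p < 0.05.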

The target in assay [3] is T1, Hypoxia inducible factors; HIF-1-alpha, HIF-2-alpha. Kind of assay: Inhibition of hypoxia-induced HIF1 activation in human T47D cells at 30 uM by pTK-HRE3-luciferase reporter gene assay. The assay is classed as cell-based. The method in brief: as §1
(A reporter such as luciferase makes a cellular process visible.)

The target is the same in assay [4]. Kind of assay: Inhibition of 1,10-phenanthroline-induced HIF1 activation in human T47D cells at 10 uM by pTK-HRE3-luciferase reporter gene assay. Format: cell-based. The method in brief: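 T47D HIF-1 luciferase reporter; activation induced with 1,10-phenanthroline (10 μM). Compounds supplied as 4 mM isopropanol stocks, final solvent under 0.75%. % inhibition = (1 − treated/induced light output) × 100. Concentration-response, one experiment in triplicate, mean ± SD.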

Assay [5] has as its system T47D. The experiment in a line: Inhibition of hypoxia-induced increase in VEGF production in human T47D cells at 30 uM after 16 hrs by ELISA. The assay is classed as functional. The procedure, abridged: (§4)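 T47D cells held at 1% O2 for 16 h with compound at 10 or 30 μM. Secreted VEGF in conditioned medium measured by ELISA and normalized to total cell-lysate protein (micro BCA). One experiment in triplicate, mean ± SD. Compared with one-way ANOVA and Bonferroni post hoc.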
In general terms: In an ELISA, binding on a coated surface is turned into a signal by an enzyme label.

Assay [6] has as its system T47D. Kind of assay: Inhibition of electron transport protein complex 1 in human T47D cells assessed as decrease in oxygen consumption at 10 uM by mitochondrial respiration assay. Format: cell-based. The procedure, abridged:
(§5)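 Digitonin-permeabilized T47D cells, O2 consumption. Malate/pyruvate starts complex I respiration. Rotenone, then succinate (complex II substrate), then antimycin A, then TMPD/ascorbate (complex IV substrates) added sequentially. Rotenone and antimycin A from ethanol stocks, final 1 μM.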

Assay [7] deals with T47D. The experiment in a line: Inhibition of electron transport protein complex 4 in human T47D cells assessed as decrease in oxygen consumption at 10 uM in presence of succinate by mitochondrial respiration assay. Format: cell-based. The procedure, abridged: as §5
For assay [8], the system named is T47D. Kind of assay: Inhibition of electron transport protein complex 2 in human T47D cells assessed as decrease in oxygen consumption at 10 uM in presence of succinate by mitochondrial respiration assay. Format: cell-based. The procedure, abridged: as §5
In assay [9] the test system is T47D. Kind of assay: Inhibition of electron transport protein complex 3 in human T47D cells assessed as decrease in oxygen consumption at 10 uM in presence of succinate by mitochondrial respiration assay. The assay is classed as cell-based. The procedure, abridged: as §5
Assay [10] deals with T47D. Described as §2. Format: cell-based. The method in brief: as §3
In assay [11] the test system is T47D. Kind of assay: Inhibition of hypoxia-induced increase in VEGF production in human T47D cells at 10 uM after 16 hrs by ELISA. Format: functional, cell-based. The procedure, abridged: as §4

`CC(C)CCCCCCCCCCCCc1ccc(C=O)[nH]1` gave a half-inhibitory concentration (IC50) in assay [1] of 20 µM.
In the case of `N#CCCCCCCCCCCCCCCCCCCCCc1ccc(C=O)[nH]1`, in assay [2], the IC50 is greater than 30 µM. Besides, the inhibition in [3] is less than 50%.
Compound `CC(C)CCCCCCCCCCCCCc1ccc(C=O)[nH]1` had an inhibition in assay [3] of less than 50%.
Same read-out and setting: then `CC/C=C\C/C=C\C/C=C\CCCCCCCc1ccc(C=O)[nH]1`, with less than 50%.
Still for that read-out and setting: the figure for `CCCCCC/C=C\CCCCCCCCCc1ccc(C=O)[nH]1` is less than 50%.
The same measure, in the same setting: then `CCCCCCCCCCCCCCCCc1ccc(C=O)[nH]1`, with less than 50%; and `CCCCCCCCCCCCCCCc1ccc(C=O)[nH]1`, with less than 50%.
Take `N#CCCCCCC/C=C\CCCCCCCCCCCCCc1ccc(C=O)[nH]1`: in [3], the inhibition is less than 50%.
Still for that read-out and setting: then `N#CCCCCCCCCCCCCC/C=C\CCCCCCc1ccc(C=O)[nH]1`, with less than 50%; and `N#CCCCCCCCCCCCCCC/C=C\CCCCCCc1ccc(C=O)[nH]1`, with less than 50%; and `N#CCCCCCCCCCCCCCCCC/C=C\C/C=C\CCc1ccc(C=O)[nH]1`, with less than 50%.
The compound `N#CCCCCCCCCCCCCCCCCCCCc1ccc(C=O)[nH]1` registered an inhibition in assay [3] of less than 50%.
With `N#CCCCCCCCCCCCCCCCCCCc1ccc(C=O)[nH]1`, the inhibition in [3] was less than 50%.
Turning to `CC/C=C\C/C=C\C/C=C\CCCCCCCCCCCc1ccc(C=O)[nH]1` [MYCALAZAL 3], the IC50 in assay [1] worked out at 20 µM.
Still for that read-out and setting: then `CCCCCCCCCCCCCCc1ccc(C=O)[nH]1` [MYCALAZAL 14], with 20 µM; and `CC(C)CCCCCCCCC/C=C\CCc1ccc(C=O)[nH]1` [MYCALAZAL 16], with 20 µM; and `CC(C)CCCCC/C=C\CCCCCCc1ccc(C=O)[nH]1` [MYCALAZAL 17], with 20 µM.
Consider `CCC/C=C\C/C=C\CCCCCCCCCc1ccc(C=O)[nH]1` [MYCALAZAL 18], for which the IC50 in assay [1] was found to be 20 µM.
Compound `CC/C=C\C/C=C\C/C=C\CCCCCCCCCc1ccc(C=O)[nH]1` [MYCALAZAL 20] displayed a concentration for half-maximal inhibition (IC50) in assay [1] of 20 µM.
With `N#CCCCCCCCCCCCCCCCCCc1ccc(C=O)[nH]1` [MYCALENITRILE 1], the IC50 in assay [1] was 10 µM. Moreover, in assay [4], the inhibition result was “inactive”.
For `N#CCCCC/C=C\C/C=C\CCCCCCCCCCCCCCc1ccc(C=O)[nH]1` [MYCALENITRILE 5] the same measures were 10 µM and “inactive”.
Take `N#CCCCC/C=C\C/C=C\CCCCCCCCCCCCc1ccc(C=O)[nH]1` [MYCALENITRILE 7]: the concentration for half-maximal inhibition (IC50) is 8.6 µM in [1] and less than 10 µM in assay [2]. Besides, the inhibition entry in [5], in assay [4] and in assay [11] was “inactive” throughout. Besides, in assay [6], the result was Active. Further, the result in assay [7], in assay [8] and in assay [9] was inactive. Besides, the Activity result in [10] was “Dose-dependent effect”.
As for `N#CCCCCCC/C=C\CCCCCCCCCCCc1ccc(C=O)[nH]1` [MYCALENITRILE 8], the IC50 in assay [1] stood at 10 µM. Besides, the inhibition entry in assay [4] was “inactive”.
For `N#CCCCCCC/C=C\CCCCCCCCCCCCCCCc1ccc(C=O)[nH]1` [MYCALENITRILE 10], in assay [2], the IC50 is greater than 30 µM. Further, the inhibition in assay [3] was less than 50%.
As to `N#CCCCCCCCCCCCCCCCc1ccc(C=O)[nH]1` [MYCALENITRILE 13], in [1], the IC50 is 10 µM. Moreover, in assay [4], the inhibition entry is “inactive”.
As to `N#CCCCC/C=C\C/C=C\CCCCCCCCCCc1ccc(C=O)[nH]1` [Mycalenitrile-6], the half-inhibitory concentration (IC50) in [1] was 7.8 µM; in [2], less than 10 µM. Further, the inhibition at 30 µM in [5] worked out at 50%. The result in assay [6] was Active. The outcome in [7], in assay [8] and in [9] was inactive. The inhibition result in assay [4] was “inactive”. Moreover, the Activity entry in [10] is “Dose-dependent effect”.

(Values after ChEMBL document CHEMBL1154374, “Lipophilic 2,5-disubstituted pyrroles from the marine sponge Mycale sp. inhibit mitochondrial respiration and HIF-1 activation” (J Nat Prod, 2009).)
